From PubChem
This is a sample that favours compounds with a hit; in the whole collection about 9.2% have one here.
HUVEC inhibit: blocks proliferation of human endothelial cells | HUVEC proliferation, CellTiter-Glo luminescence, 72 h; active compounds read low | viability, % at 10 µM (by protocol) | hit rate 1.1% among 86,000 | AID 648;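 active = viability at or below 30%; inactive = viability above 30%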;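 note: 100% = median luminescence of DMSO-only cell control wells on each plate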
H69AR inhibit: blocks growth of human H69AR lung tumor cells; hit rate 6% among 85,000; viability, % at 10 µM; AID 598; H69AR lung tumor viability, ATP luminescence, 72 h; active compounds read low;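 active = viability at or below 40%; inactive = viability above 40%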;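 note: multidrug resistant small cell line overexpressing MRP-1 efflux transporter; 100% = mean luminescence of untreated control wells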
ERb SRC1 inh: ER-beta (human) coactivator binding inhibition; TR-FRET ER-beta LBD / SRC1-Cy5 peptide binding; receptor agonist-loaded with 1 µM estradiol; hit rate 1.3% among 86,000; Q92731; inhibition, % at 25.6 µM; AID 633;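 active = compounds whose percent inhibition of the receptor-coactivator binding signal exceeds about 50% in the single-dose screen, limit read from the data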;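 note: 0% = receptor plus peptide wells without compound and 100% = peptide-only wells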
ERa coact inh: ER-alpha (human) coactivator binding inhibition; P03372; TR-FRET ER-alpha LBD / SRC-1 peptide, estradiol-bound; inhibition, % at 25.6 µM; hit rate 1.7% among 86,000; AID 629; in the data active = inhibition above about 50%;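 note: 0% = receptor plus peptide control and 100% = peptide only without receptor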
Target sequence (P03372 whole entry, looked up, the tested form may be a part): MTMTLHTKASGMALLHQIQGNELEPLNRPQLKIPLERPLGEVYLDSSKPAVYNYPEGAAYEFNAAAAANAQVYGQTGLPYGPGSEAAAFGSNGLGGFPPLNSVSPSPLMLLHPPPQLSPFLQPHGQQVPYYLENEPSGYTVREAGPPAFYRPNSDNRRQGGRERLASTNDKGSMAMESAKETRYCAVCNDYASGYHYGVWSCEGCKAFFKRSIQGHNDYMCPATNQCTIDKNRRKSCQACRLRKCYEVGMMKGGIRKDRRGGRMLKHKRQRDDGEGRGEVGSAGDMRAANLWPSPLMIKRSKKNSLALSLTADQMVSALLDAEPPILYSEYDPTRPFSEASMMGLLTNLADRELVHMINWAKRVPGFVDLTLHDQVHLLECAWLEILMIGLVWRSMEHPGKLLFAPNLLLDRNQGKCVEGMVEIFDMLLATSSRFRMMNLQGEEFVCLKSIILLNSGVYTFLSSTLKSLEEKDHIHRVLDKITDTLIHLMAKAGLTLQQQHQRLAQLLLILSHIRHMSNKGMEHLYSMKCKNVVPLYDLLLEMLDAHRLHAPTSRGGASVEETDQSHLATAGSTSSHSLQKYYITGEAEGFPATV
ERa SRC1 pot: ER-alpha (human) coactivator binding potentiation. P03372. TR-FRET ERalpha-LBD/SRC-Cy5 coactivator binding, 2 h; 100 = basal binding, no effect. coactivator binding (% of control), % at 25.6 µM. hit rate 1.3% among 86,000. AID 639; in the data active = activity above about 200%;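 note: binding measured in presence of low estradiol as agonist stimulus; 0% = peptide alone without receptor and 100% = receptor with peptide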
Lung fibro prol: blocks proliferation of human lung fibroblasts | LL 47 human lung fibroblast viability, ATP luminescence; active compounds read low | viability, % at 10 µM | hit rate 1.1% among 85,000 | AID 719;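 active = viability at or below 50% in the single dose screen; inactive = viability above 50%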;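 note: compound exposure lasted 72 h before the ATP readout; 100% = median luminescence of untreated cell-only wells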
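Material: human lung fibroblast line LL 47, low passage; Evaluation: viability percentage against median untreated-cell control; Buffer or medium: 15% FBS in IMEM; Incubation: 72 h compound exposure at 37 °C after overnight plating; Dosing: 0.1% DMSO in all compound wells; Measured by: CellTiter-Glo luminescence.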
An asterisk follows results filed as active; · = no result given; [ ] = remark or other dose.

SMILES | HUVEC inhibit | H69AR inhibit | ERb SRC1 inh | ERa coact inh | ERa SRC1 pot | Lung fibro prol
CCOc1cc(NC(=O)C2CC2)c(OCC)cc1NC(=O)c1cccnc1 | 86 | 89 | 12 | -8 | 104 | 100
O=C(O)CCCNC(=O)OCc1ccccc1 | 112 | 97 | -4 | -5 | 108 | 106
N#Cc1c(NC(=O)c2ccccc2)sc2c1CCC2 | 55 | 21* | 16 | 1 | 100 | 84
O=C(COc1cccc(Cl)c1)Nc1nc(-c2ccc(S(=O)(=O)N3CCOCC3)cc2)cs1 | 88 | 73 | 7 | -1 | 202* | 98
CC(C)Cn1c(=O)c(C(=O)Nc2cnccn2)c(O)c2ccccc21 | 122 | 106 | -7 | -2 | 106 | 106
CC(=O)N1CCN(c2ccccc2NC(=O)COc2cc(C)ccc2C(C)C)CC1 | 72 | 35* | 16 | -7 | 87 | 93
CCOC(=O)c1nnc(-c2ccccc2)nc1Sc1c(Cl)cccc1Cl | 68 | 1.9* | 1 | 7 | 129 | 89
Cc1ccc(-n2ncc3c(=O)[nH]c(SCC(=O)N4CCCc5ccccc54)nc32)cc1 | 80 | 32* | 11 | 12 | 115 | 95
CCOC(=O)c1c(-c2ccccc2)oc2ccc(OC(C)=O)cc12 | 73 | 67 | 24 | 9 | 85 | 90
CCSc1nnc(NC(=O)c2ccco2)s1 | 96 | 86 | 0 | -10 | 98 | 104
CC1CCCC(NC(=O)c2ccc(CNc3c(N4CCCC4)c(=O)c3=O)cc2)C1C (configuration not stated) | 98 | 90 | -6 | -6 | 114 | 96
CN(CCO)C1=CC(=O)CC(C)(C)C1 | 101 | 85 | 5 | -4 | 108 | 100
COc1ccc(CN2C(=O)c3cccnc3C2Nc2cc(Cl)ccc2OC)cc1 (configuration not stated) | 80 | 88 | -9 | -37 | 357*[fluorescence artefact?] | 97
COc1cc(C2Nc3ccccc3C(=O)N2c2ccccc2OC)ccc1O (configuration not stated) | 114 | 85 | 12 | -2 | 104 | 104
Nc1c(C(=O)NCCN2CCOCC2)c2nc3ccccc3nc2n1CCc1ccccc1 | 58 | 47 | 3 | -4 | 86 | 87
COc1ccc(C(NC(C)=O)c2ccc3cccnc3c2O)c(OC)c1 (configuration not stated) | 2.4* | 0.9* | 3 | -1 | 104 | 15*
CCC(=O)Nc1cc(OC)c(NC(=O)c2ccccc2)cc1OC | 101 | 99 | 53*[fluorescence artefact?] | 64*[fluorescence artefact?] | 59 | 104
CC(=O)C1=C(C)Nc2ncnn2C1c1ccc(Cl)cc1 (configuration not stated) | 96 | 79 | -3 | -7 | 92 | 102
O=c1[nH]c2ccc(Cl)cc2c(-c2ccccc2)c1N1CCOCC1 | 95 | 79 | 23 | 18 | 357*[fluorescence artefact?] | 94
CCOC(=O)c1c(NC(=O)CN2CCCCC2)sc2c1CCCC2O (configuration not stated) | 73 | 20* | -3 | 2 | 90 | 92
COc1ccc(Cl)cc1NC(=O)N1CCN(CCc2ccccc2)CC1 | 82 | 72 | -9 | -8 | 107 | 91
c1ccc(-c2cc3c(N4CCOCC4)ncnc3s2)cc1 | 73 | 31* | -7 | 5 | 98 | ·
O=C(OCC(=O)N1CCN(C(=O)c2ccco2)CC1)c1cc(-c2ccc(Cl)c(Cl)c2Cl)nc2ccccc12 | 6.3* | 0.9* | 15 | 38 | 121 | 104
Cc1ccc(-c2noc(CCC(=O)Nc3ccc4c(c3)OCO4)n2)cc1 | 84 | 94 | -5 | -4 | 101 | 95
CCN(CC)c1ccc(NC(=O)c2cccnc2)c(C)c1 | 89 | 40* | -11 | -9 | 104 | 99
SMILES | HUVEC inhibit | H69AR inhibit | ERb SRC1 inh | ERa coact inh | ERa SRC1 pot | Lung fibro prol
COc1cc(C(=O)Nc2cc(-c3ccccc3)[nH]n2)cc(OC)c1OC | 64 | 25* | 13 | 5 | 92 | 83
CCn1c(C)nc2cc(-c3nnc(-c4c(-c5ccccc5)noc4C)o3)ccc21 | 66 | 93 | -3 | -18 | 373*[fluorescence artefact?] | 100
O=C1/C(=C/c2cccs2)N=C(c2cccs2)N1Nc1ccccc1 | 96 | 92 | 4 | 2 | 112 | 101
Cc1cc(C(=O)CSc2nnc(-c3ccccc3)o2)c(C)n1CC1COc2ccccc2O1 (configuration not stated) | 66 | 71 | -18 | -6 | 74 | 103
CC(C)c1cc(C(=O)Nc2sc3c(c2C#N)CCC3)no1 | 65 | 26* | 5 | 0 | 82 | 84
COC(=O)/C(=C\Nc1ccc(Cl)c2ccccc12)c1ncc(C(F)(F)F)cc1Cl | 108 | 33* | 14 | 55* | 107 | 93
CCOc1cc(-n2cnnn2)c(OCC)cc1NC(=O)c1cnccn1 | 100 | 82 | 26 | 55* | 137 | 101
CCOc1ccc2nc(Nc3nc(CSc4nnnn4-c4ccccc4)cc(=O)[nH]3)nc(C)c2c1 | 53 | 4.5* | 39 | 70*[fluorescence artefact?] | 216*[fluorescence artefact?] | 96
Cc1cc(Nc2ccccc2)n(CCO)n1 | 100 | 103 | -3 | -9 | 101 | 105
Cc1ccc2[nH]c(=O)c(CN(CCc3ccccc3)C(=O)N3CCOCC3)cc2c1 | 98 | 80 | 0 | 1 | 98 | 100
COc1ccc(Cl)c(Cn2c(NCc3ccco3)nc3c2c(=O)n(C)c(=O)n3C)c1 | 87 | 67 | 53*[fluorescence artefact?] | 81*[fluorescence artefact?] | 52 | 97
CC(C)OC(=O)c1c2nc3ccccc3nc2n2c1[nH]c(=O)c1ccccc12 | 65 | 33* | 15 | 15 | 176 | 63
COc1ccc(OC)c(N=c2oc3c(OC)cccc3cc2C(=O)NCc2ccco2)c1 | 94 | 88 | 50*[fluorescence artefact?] | 75*[fluorescence artefact?] | 44 | 92
COCc1cc(=O)[nH]c(Nc2nc(C)c3ccccc3n2)n1 | 84 | 27* | -3 | -5 | 93 | 48*
Cc1ccc(C)c(-n2nnnc2SCC(=O)c2ccc3c(c2)NC(=O)CO3)c1 | 80 | 84 | 2 | 20 | 232*[fluorescence artefact?] | 97
CS(=O)(=O)N(Cc1ccccc1)c1ccc(C(=O)NC2CCCCC2O)cc1 (configuration not stated) | 99 | 101 | -4 | -1 | 101 | 98
C=CCn1c(N)cc(=O)nc1SCC(=O)NC(C)c1ccccc1 (configuration not stated) | 90 | 77 | -21 | -26 | 112 | 95
CCOC(=O)c1c(CN2CCN(C)CC2)n(C)c2cc(Br)c(OC)cc12 | 33 | 7.3* | -7 | 1 | 114 | 71
CCOC(=O)c1[nH]c2ccc(OC)cc2c1N=CN(C)C | 100 | 96 | 2 | -8 | 103 | 106
COc1ccc2oc(-c3ccccc3)c(C(N)=O)c2c1 | 99 | 100 | 4 | 0 | 124 | 104
O=C(NCc1ccco1)c1cccn2c(=O)c3cc4ccccc4cc3nc12 | 53 | 21* | 48 | 61*[fluorescence artefact?] | 138 | 87
COc1ccc(-c2nc(C#N)c(N3CCCCCC3)o2)cc1OC | 112 | 70 | 1 | 19 | 82 | 99
CCn1nnnc1SCC(=O)c1ccc(C)cc1 | 101 | 112 | -14 | -29 | 98 | 100
